In ChEMBL document CHEMBL3627606, “Development of Novel, CNS Penetrant Positive Allosteric Modulators for the Metabotropic Glutamate Receptor Subtype 1 (mGlu1), Based on an N-(3-Chloro-4-(1,3-dioxoisoindolin-2-yl)phenyl)-3-methylfuran-2-carboxamide Scaffold, That Potentiate Wild Type and Mutant mGlu1 Receptors Found in …” (J Med Chem, 2015):

Columns and labels:
[1] = target: T1, Metabotropic glutamate receptor 1 (Homo sapiens, UniProt Q13255); test: Positive allosteric modulation of human mGlu1 receptor in HEK293 cells assessed as potentiation of glutamate-induced calcium mobiliztion by Fluo-4AM dye based fluorescence analysis; format: functional, cell-based
Target sequence in this assay (Q13255 whole entry): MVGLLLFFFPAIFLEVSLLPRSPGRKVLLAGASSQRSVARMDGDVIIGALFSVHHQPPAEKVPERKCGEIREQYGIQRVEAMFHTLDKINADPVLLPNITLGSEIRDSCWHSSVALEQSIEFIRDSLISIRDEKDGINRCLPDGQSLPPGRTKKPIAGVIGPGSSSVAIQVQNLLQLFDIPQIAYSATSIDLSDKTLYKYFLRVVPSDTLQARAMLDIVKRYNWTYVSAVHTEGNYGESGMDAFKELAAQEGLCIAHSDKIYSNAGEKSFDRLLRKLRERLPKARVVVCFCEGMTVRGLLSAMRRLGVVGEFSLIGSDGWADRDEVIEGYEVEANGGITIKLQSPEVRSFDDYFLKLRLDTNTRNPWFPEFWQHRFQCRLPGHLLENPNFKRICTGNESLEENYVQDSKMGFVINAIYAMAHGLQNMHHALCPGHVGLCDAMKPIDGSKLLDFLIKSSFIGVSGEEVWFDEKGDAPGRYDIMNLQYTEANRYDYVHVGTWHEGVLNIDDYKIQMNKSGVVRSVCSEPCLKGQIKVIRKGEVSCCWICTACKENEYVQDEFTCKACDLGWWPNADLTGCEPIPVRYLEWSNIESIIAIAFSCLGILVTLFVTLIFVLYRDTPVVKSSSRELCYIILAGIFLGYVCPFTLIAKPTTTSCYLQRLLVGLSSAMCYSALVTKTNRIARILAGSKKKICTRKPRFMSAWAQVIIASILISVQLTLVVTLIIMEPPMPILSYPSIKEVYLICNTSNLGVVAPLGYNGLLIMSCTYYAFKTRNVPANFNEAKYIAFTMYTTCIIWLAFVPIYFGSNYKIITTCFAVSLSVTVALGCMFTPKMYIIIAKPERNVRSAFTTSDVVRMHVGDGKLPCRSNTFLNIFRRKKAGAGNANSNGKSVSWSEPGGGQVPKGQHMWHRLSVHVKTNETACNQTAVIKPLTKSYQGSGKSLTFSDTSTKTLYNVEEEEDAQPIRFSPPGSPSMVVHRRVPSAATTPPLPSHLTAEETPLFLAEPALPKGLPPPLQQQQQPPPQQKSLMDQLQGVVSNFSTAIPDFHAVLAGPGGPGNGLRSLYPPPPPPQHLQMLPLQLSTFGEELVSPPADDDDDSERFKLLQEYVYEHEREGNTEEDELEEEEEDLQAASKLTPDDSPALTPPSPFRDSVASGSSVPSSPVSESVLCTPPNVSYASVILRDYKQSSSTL

[2] = target: T1, Metabotropic glutamate receptor 1; test: Positive allosteric modulation of human mGlu1 receptor in HEK293 cells assessed as potentiation of glutamate-induced calcium mobiliztion by Fluo-4AM dye based fluorescence analysis relative to glutamate; format: functional, cell-based
Target sequence in this assay (Q13255 19-1194 limits assumed): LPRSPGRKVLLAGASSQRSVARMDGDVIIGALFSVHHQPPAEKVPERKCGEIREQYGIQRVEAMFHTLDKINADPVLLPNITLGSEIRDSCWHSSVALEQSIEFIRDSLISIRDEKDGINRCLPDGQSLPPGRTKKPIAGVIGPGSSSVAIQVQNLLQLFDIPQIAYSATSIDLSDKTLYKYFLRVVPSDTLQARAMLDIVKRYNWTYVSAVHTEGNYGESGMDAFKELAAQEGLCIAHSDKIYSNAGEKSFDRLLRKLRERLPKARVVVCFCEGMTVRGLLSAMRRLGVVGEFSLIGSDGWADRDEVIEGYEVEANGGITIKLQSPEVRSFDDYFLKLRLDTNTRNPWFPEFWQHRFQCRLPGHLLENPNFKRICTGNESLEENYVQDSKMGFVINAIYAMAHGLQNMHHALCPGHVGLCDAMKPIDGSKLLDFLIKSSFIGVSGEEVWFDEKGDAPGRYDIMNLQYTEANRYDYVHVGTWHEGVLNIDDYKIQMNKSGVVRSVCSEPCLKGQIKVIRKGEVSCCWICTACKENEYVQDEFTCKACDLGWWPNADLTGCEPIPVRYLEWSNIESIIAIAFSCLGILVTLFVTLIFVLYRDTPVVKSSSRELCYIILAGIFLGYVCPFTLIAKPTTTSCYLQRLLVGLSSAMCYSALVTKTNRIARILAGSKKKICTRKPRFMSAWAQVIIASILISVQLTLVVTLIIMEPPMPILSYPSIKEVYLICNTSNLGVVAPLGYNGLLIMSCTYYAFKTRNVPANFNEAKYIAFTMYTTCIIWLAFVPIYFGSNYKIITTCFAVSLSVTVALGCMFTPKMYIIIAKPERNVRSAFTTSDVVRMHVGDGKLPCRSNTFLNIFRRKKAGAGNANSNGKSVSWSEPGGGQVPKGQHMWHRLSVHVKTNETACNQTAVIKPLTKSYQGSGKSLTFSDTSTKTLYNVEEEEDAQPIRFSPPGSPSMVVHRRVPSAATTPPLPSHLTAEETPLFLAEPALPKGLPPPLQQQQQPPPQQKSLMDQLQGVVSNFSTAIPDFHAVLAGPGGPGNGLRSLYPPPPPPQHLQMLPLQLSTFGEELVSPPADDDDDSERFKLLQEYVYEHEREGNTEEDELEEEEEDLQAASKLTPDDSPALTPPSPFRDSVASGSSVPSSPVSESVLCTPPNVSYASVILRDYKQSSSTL

Homo sapiens [3] = organism: Homo sapiens; test: Selectivity index, ratio of EC50 for human mGlu4 receptor to EC50 for human mGlu1 receptor
[4] = target: Metabotropic glutamate receptor 1 (Rattus norvegicus, UniProt P23385); test: Positive allosteric modulation of rat mGlu1 receptor assessed as potentiation of glutamate-induced calcium mobiliztion by cell based assay; format: functional
Outline: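 Rat mGlu1 WT calcium mobilization concentration-response curves. EC50 and % Glu Max were derived from the curves.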

[5] = target: T1, Metabotropic glutamate receptor 1; test: Positive allosteric modulation of human mGlu1 receptor in HEK293 cells assessed as potentiation of glutamate-induced calcium mobiliztion at 10 uM by Fluo-4AM dye based fluorescence analysis; format: functional, cell-based
Target sequence in this assay (Q13255 19-1194 limits assumed): as above

[6] = target: Metabotropic glutamate receptor 2 (Homo sapiens) (UniProt Q14416); test: Positive allosteric modulation of mGlu2 receptor (unknown origin) assessed as potentiation of glutamate-induced response by cell-based assay
Chain of Metabotropic glutamate receptor 2 (Homo sapiens) (Q14416 19-872 limits assumed): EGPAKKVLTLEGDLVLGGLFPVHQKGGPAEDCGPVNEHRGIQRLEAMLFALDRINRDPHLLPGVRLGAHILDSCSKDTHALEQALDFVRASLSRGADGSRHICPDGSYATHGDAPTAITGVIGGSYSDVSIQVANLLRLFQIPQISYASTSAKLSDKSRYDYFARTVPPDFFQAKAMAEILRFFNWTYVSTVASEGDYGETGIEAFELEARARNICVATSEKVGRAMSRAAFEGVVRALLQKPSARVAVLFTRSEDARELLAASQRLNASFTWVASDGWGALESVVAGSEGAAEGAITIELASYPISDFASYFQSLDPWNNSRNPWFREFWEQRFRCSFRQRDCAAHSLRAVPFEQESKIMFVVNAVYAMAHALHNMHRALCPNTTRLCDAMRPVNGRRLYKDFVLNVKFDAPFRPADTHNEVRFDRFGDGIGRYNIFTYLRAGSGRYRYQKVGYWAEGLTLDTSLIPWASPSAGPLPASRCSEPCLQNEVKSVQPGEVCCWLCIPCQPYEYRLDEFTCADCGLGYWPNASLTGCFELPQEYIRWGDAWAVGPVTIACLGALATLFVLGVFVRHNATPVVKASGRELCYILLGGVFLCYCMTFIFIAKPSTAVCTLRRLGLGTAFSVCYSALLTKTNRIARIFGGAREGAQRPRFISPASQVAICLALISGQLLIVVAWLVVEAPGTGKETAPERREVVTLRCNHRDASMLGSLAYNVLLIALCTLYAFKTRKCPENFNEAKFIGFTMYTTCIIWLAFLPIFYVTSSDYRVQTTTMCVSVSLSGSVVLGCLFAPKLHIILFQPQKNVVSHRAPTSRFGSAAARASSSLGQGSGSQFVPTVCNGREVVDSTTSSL
Outline: (§1)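 Selectivity counterscreen at the other mGlu subtypes using the standard fold-shift paradigm. Compound was tested at 10 μM against the glutamate concentration-response curve, and the shift of that curve was read.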

[7] = target: Metabotropic glutamate receptor 3 (Homo sapiens) (UniProt Q14832); test: Positive allosteric modulation of mGlu3 receptor (unknown origin) assessed as potentiation of glutamate-induced response by cell-based assay; outline: as §1
Chain of Metabotropic glutamate receptor 3 (Homo sapiens) (Q14832 23-879 limits assumed): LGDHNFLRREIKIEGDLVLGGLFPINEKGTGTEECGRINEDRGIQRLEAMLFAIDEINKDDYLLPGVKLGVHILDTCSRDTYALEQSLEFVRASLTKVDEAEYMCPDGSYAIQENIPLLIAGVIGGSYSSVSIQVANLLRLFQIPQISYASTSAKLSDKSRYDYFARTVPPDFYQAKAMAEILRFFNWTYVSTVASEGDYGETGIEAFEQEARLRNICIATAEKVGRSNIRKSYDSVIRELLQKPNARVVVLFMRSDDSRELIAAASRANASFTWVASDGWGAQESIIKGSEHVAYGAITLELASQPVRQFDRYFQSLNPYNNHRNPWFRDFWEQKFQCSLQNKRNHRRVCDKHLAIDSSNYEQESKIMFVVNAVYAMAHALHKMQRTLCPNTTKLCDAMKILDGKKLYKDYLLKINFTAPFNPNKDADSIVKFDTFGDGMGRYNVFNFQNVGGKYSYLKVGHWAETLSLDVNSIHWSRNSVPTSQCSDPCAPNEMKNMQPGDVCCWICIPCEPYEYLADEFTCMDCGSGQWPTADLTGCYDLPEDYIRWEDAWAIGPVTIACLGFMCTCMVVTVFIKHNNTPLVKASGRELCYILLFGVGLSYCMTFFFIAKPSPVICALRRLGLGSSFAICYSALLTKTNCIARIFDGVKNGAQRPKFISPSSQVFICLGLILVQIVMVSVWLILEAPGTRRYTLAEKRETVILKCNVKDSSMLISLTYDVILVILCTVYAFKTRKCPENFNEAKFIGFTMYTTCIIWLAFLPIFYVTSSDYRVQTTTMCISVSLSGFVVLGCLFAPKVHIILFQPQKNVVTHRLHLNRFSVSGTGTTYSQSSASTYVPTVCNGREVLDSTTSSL

[8] = target: Metabotropic glutamate receptor 6 (Homo sapiens) (UniProt O15303); test: Positive allosteric modulation of mGlu6 receptor (unknown origin) assessed as potentiation of glutamate-induced response by cell-based assay; outline: as §1
[9] = target: Metabotropic glutamate receptor 7 (Homo sapiens) (UniProt Q14831); test: Positive allosteric modulation of mGlu7 receptor (unknown origin) assessed as potentiation of glutamate-induced response by cell-based assay; outline: as §1
[10] = target: Metabotropic glutamate receptor 8 (Homo sapiens) (UniProt O00222); test: Positive allosteric modulation of mGlu8 receptor (unknown origin) assessed as potentiation of glutamate-induced response by cell-based assay; outline: as §1
[11] = Intrinsic clearance in human liver microsomes at 1 uM by LC-MS/MS analysis; format: ADME; conditions: read-out: CLH
Plasma = test: Fraction unbound in human plasma; format: ADME, cell-free
Cytochrome P450 1A2 = target: T2, Cytochrome P450 1A2 (Homo sapiens, UniProt P05177); test: Inhibition of CYP1A2 in human liver microsomes by LC-MS/MS analysis; format: ADME
T2 sequence (P05177 whole entry): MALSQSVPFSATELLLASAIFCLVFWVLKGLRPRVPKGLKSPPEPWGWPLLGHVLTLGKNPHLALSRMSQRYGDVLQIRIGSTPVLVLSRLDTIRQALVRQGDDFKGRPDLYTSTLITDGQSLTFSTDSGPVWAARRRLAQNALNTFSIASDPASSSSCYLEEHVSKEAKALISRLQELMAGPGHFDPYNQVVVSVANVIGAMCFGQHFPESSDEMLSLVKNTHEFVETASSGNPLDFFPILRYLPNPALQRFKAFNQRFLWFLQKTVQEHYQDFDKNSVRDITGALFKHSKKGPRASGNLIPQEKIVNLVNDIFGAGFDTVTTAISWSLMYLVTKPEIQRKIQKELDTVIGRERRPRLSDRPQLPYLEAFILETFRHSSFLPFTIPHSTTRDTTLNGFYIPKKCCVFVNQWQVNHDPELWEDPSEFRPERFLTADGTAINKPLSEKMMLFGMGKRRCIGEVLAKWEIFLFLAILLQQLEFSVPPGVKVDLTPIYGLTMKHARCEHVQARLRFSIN

Cytochrome P450 2C9 = Cytochrome P450 2C9 (Homo sapiens, UniProt P11712); test: Inhibition of CYP2C9 in human liver microsomes by LC-MS/MS analysis; format: ADME
Cytochrome P450 2D6 = Cytochrome P450 2D6 (Homo sapiens, UniProt P10635); test: Inhibition of CYP2D6 in human liver microsomes by LC-MS/MS analysis; format: ADME
Chain of Cytochrome P450 2D6 (P10635 whole entry): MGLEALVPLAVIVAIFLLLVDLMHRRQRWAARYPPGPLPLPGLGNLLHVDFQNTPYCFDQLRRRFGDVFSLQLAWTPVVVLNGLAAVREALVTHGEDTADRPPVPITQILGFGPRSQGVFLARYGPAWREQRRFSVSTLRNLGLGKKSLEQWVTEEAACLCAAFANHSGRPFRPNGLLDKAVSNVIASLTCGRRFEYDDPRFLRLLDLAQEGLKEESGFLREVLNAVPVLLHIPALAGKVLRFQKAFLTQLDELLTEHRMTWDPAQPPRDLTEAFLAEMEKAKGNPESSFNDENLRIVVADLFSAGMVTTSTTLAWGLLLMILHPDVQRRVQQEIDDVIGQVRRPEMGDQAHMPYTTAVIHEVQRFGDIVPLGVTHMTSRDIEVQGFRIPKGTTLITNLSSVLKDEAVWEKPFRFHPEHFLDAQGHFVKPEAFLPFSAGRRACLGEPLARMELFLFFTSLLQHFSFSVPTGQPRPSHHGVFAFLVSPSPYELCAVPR

[12] = test system: Metabotropic glutamate receptor 1 (Homo sapiens), Q13255 [P729T]; test: Agonist activity at human mGlu1 P729T mutant receptor expressed in HEK293 cells assessed as calcium mobilization at > 1 uM uM by Fluo-4AM dye based fluorescence analysis; format: functional, cell-based
Chain of Metabotropic glutamate receptor 1 (Homo sapiens), Q13255 [P729T] (Q13255 whole entry P729T): as the sequence (Q13255 whole entry) above, with P729T counted along it

[13] = test system: Metabotropic glutamate receptor 1 (Homo sapiens), Q13255 [Y632H]; test: Agonist activity at human mGlu1 Y632H mutant receptor expressed in HEK293 cells assessed as calcium mobilization at > 1 uM uM by Fluo-4AM dye based fluorescence analysis; format: functional, cell-based
Chain of Metabotropic glutamate receptor 1 (Homo sapiens), Q13255 [Y632H] (Q13255 whole entry Y632H): as the sequence (Q13255 whole entry) above, with Y632H counted along it

[14] = test system: Metabotropic glutamate receptor 1 (Homo sapiens), Q13255 [P1014S]; test: Agonist activity at human mGlu1 P1014S mutant receptor expressed in HEK293 cells assessed as calcium mobilization at > 1 uM uM by Fluo-4AM dye based fluorescence analysis; format: functional, cell-based
Chain of Metabotropic glutamate receptor 1 (Homo sapiens), Q13255 [P1014S] (Q13255 whole entry P1014S): as the sequence (Q13255 whole entry) above, with P1014S counted along it

Hippocampus = test: Toxic epileptiform activity in C57BL/6 mouse CA3 region of hippocampus assessed as frequency of spike activity at 10 uM by electrophysiolgy method (reference value: 0.99 +/- 0.38 Hz); format: toxicity, tissue-based
Outline: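 Mouse hippocampal slices with extracellular recording from the CA3 pyramidal cell body layer. Compound (10 μM) or DHPG (50 μM) was bath-applied, and the frequency of spontaneous spikes was compared with baseline. n = 6 per agent, paired t test.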

Mus musculus = test: Toxicity in C57BL/6 mouse assessed as seizure activity at 100 mg/kg, ip administered as single dose measured for 3 hrs; format: organism-based; conditions: in vivo
Outline: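 Male C57Bl/6 mice (25−30 g) dosed ip in 10% Tween 80 at 10 mL/kg: the mGlu5 ago-PAM at 1 or 3 mg/kg, the mGlu1 PAMs at 100 mg/kg. Behaviour was monitored continuously for 3 h and scored on a modified Racine scale (0−5).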

Homo sapiens [15] = organism: Homo sapiens; test: Intrinsic clearance in human hepatocytes at 1 uM by LC-MS/MS analysis; conditions: read-out: CLH
[16] = Half life in Sprague-Dawley rat at 0.2 mg/kg, iv by LC-MS/MS analysis; conditions: in vivo
[17] = Plasma clearance in Sprague-Dawley rat at 0.2 mg/kg, iv by LC-MS/MS analysis
Rattus norvegicus = test: Volume of distribution at steady state in Sprague-Dawley rat at 0.2 mg/kg, iv by LC-MS/MS analysis; conditions: in vivo
[18] = Drug concentration in Sprague-Dawley rat brain at 0.2 mg/kg, iv after 0.25 hrs by LC-MS/MS analysis; conditions: read-out: Drug uptake
[19] = Ratio of drug level in brain to plasma of Sprague-Dawley rat at 0.2 mg/kg, iv after 0.25 hrs by LC-MS/MS analysis; conditions: read-out: BPR

EC50 ([1]; read-out: EC50): 31.8 nM
EC50 ([1]; read-out: pEC50 (converted)): 32.4 nM
%max [2]: 98%
Ratio EC50 (Homo sapiens [3]): 34.9
EC50 [4]: 40.7 nM
fold change (FC) [5]: 11.4
fold change (FC) [6]: < 2
fold change (FC) [7]: < 2
fold change (FC) [8]: 6.7
fold change (FC) [9]: 7
fold change (FC) [10]: < 2
CLint scaled at 1 µM [11]: 3.1 mL/min/kg
Fu (Plasma): 0.051
IC50 (Cytochrome P450 1A2): 25200 nM
IC50 (Cytochrome P450 2C9): 6450 nM
IC50 (Cytochrome P450 2D6): > 30000 nM
Activity [12]: 40%
Activity [13]: 40%
Activity [14]: 40%
CLint scaled at 1 µM (Homo sapiens [15]): 2.7 mL/min/kg
half-life [16]: 53.6 min
clearance [17]: 13.3 mL/min/kg
Vdss (Rattus norvegicus): 0.85 L/kg
concentration at 0.25 h [18]: 204 ng/mL
Kp at 0.25 h [19]: 1.02
SMILES: Cc1ccoc1C(=O)Nc1ccc(N2C(=O)c3cccc(F)c3C2=O)c(Cl)c1
Activity (Hippocampus): 1.16 Hz
Activity (Mus musculus): Non-toxic
